For orientation: IC50 means the concentration that inhibits the measured activity by half. A low value points to inhibition by little substance. The term inhibition denotes how much of the control response was suppressed. A lower inhibition goes with little suppression.

These results are taken from ChEMBL document CHEMBL1137834, “Synthesis of cinnamic acid derivatives and their inhibitory effects on LDL-oxidation, acyl-CoA:cholesterol acyltransferase-1 and -2 activity, and decrease of HDL-particle size” (Bioorg Med Chem Lett, 2004).

Some results are limits rather than exact numbers.

The species named for test [1] is Homo sapiens. Description: Antioxidant activity against copper mediated low-density lipoproteins (LDL) oxidation. It is filed as functional. The procedure, abridged: (§1)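 Test compounds at final 1 µg/mL. Oxidation read as TBARS, expressed as nmol MDA/mg LDL and % inhibition against LDL + CuSO4 alone. Electromobility was also compared on 0.7% agarose gel.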
The target of test [2] is T1, Sterol O-acyltransferase 2 (Homo sapiens, UniProt O75908).
T1 sequence (O75908 whole entry): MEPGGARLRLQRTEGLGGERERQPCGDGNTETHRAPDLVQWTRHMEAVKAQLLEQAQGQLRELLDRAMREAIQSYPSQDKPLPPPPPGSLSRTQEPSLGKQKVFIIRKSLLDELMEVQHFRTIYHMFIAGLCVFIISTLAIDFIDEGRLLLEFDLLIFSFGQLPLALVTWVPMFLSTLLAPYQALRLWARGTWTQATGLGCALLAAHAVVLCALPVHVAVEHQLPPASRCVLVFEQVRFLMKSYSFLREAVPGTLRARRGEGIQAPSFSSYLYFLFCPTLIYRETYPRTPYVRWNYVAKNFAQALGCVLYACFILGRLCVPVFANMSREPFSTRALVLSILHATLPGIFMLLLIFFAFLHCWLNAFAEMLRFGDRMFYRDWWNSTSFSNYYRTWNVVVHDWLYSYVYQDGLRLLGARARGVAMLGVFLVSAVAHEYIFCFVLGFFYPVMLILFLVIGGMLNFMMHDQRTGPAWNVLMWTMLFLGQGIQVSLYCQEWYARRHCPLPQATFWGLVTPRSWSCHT
Description: Inhibitory activity against human Acyl-CoA:cholesterol acyltransferase-2.

For test [3], the target named is T2, Sterol O-acyltransferase 2 (Homo sapiens) (UniProt O75908).
T2 sequence (whole entry): T1 sequence (O75908 whole entry)
Nature of the test: Inhibitory activity against human Acyl-CoA:cholesterol acyltransferase-2 at 30 ug/mL.

The species named for test [4] is Homo sapiens. Nature of the test: Antioxidant activity was determined by measuring the produced thiobarbituric acid reactive substance. Format: functional. The procedure, abridged:
as §1

The species named for the next test is Oryctolagus cuniculus. Nature of the test: Compound inhibited the rHDL-particle rearrangement under presence of LDL at 37 degree C. Format: functional. The procedure, abridged: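 rHDL particles (98 Å, 2 mg/mL preparation) were incubated at 37 °C for 24 h with human LDL (4 mg/mL preparation) and compound. Products were run on native 8–25% polyacrylamide gradient gel and stained with Coomassie to compare particle size.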

For `O=C(CCc1ccc(O)c(O)c1)N[C@@H](CC(=O)OCc1ccccc1)C(=O)OCc1ccccc1`, the IC50 in the test listed under Homo sapiens [1] is 3 µM; in test [2], 81 µM. The compound also registered an inhibition in test [3] above 70%. Further, in the test listed under Homo sapiens [4], the Activity is on record as 32.1 nmol of MDA/mg of LDL.
On to `COC(=O)[C@H](C)NC(=O)/C=C/c1ccc(O)c(O)c1`, for which the inhibition in test [3] was 0%. Moreover, in the test filed under Homo sapiens [4], the Activity is 91.5 nmol of MDA/mg of LDL.
Regarding `CC(C)(Sc1cc(C(C)(C)C)c(O)c(C(C)(C)C)c1)Sc1cc(C(C)(C)C)c(O)c(C(C)(C)C)c1` [PROBUCOL], the Activity in the test filed under Homo sapiens [4] is on record as 263.1 nmol of MDA/mg of LDL.
Regarding `COC(=O)[C@H](Cc1ccccc1)NC(=O)/C=C/c1ccc(O)cc1`, in the test listed under Homo sapiens [1], the IC50 was determined as 52 µM. Further, the Inhibition in the test listed under Oryctolagus cuniculus amounted to 307 µM. For the same compound, the inhibition in test [3] was above 70%. For the same compound, the Activity in the test filed under Homo sapiens [4] is recorded as 269 nmol of MDA/mg of LDL.
